Data: ChEMBL document CHEMBL4732237, “Discovery of 4-alkoxy-2-aryl-6,7-dimethoxyquinolines as a new class of topoisomerase I inhibitors endowed with potent in vitro anticancer activity” (2021)

Tests used:
Assay type in all cases: functional
Settings in all cases: read-out: GI
[1] = tested on: MDA-MB-468; test: Growth inhibition of human MDA-MB-468 cells at 10 uM incubated for 48 hrs by sulforhodamine B assay relative to control
Procedure, shortened: (§1)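 NCI-60 single-dose screen. Cells were grown in RPMI 1640 with 5% FBS and 2 mM L-glutamine and plated 24 h before drug addition. Compound was added at one concentration in DMSO-derived medium and incubated for 48 h at 37 °C in 5% CO2. Read-out was SRB protein stain at 515 nm. Result is percent growth versus the no-drug control and the time-zero cell count; values below 0 indicate lethality.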

[2] = tested on: HL-60(TB); test: Growth inhibition of human HL-60(TB) cells at 10 uM incubated for 48 hrs by sulforhodamine B assay relative to control
Procedure, shortened: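 NCI-60 one-dose screen: same culture, 48 h drug exposure and SRB read-out. Reported as percent growth relative to no-drug control and to time-zero cell number; 0–100 means growth inhibition, below 0 means lethality.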

[3] = tested on: NCI-H460; test: Growth inhibition of human NCI-H460 cells at 10 uM incubated for 48 hrs by sulforhodamine B assay relative to control
Procedure, shortened: (§2)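 NCI one-dose screen. Cells grown in RPMI 1640 with 5% FBS and 2 mM L-glutamine, plated and incubated 24 h at 37 °C, 5% CO2. DMSO-dissolved drug added, then 48 h further incubation. Adherent cells fixed with cold TCA, suspension cells fixed after settling. Stained with 0.4% SRB, absorbance read at 515 nm. Reported as percent growth relative to no-drug control and time-zero cell number.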

[4] = tested on: SNB-19; test: Growth inhibition of human SNB-19 cells at 10 uM incubated for 48 hrs by sulforhodamine B assay relative to control; procedure, shortened: as §2
[5] = tested on: UACC-62; test: Growth inhibition of human UACC-62 cells at 10 uM incubated for 48 hrs by sulforhodamine B assay relative to control
Procedure, shortened: (§3)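 NCI one-dose screen across a 59-line panel. Cells were grown in RPMI 1640 with 5% FBS and 2 mM L-glutamine, plated and pre-incubated 24 h, then exposed to drug for 48 h at 37 °C, 5% CO2. Adherent cells were fixed with cold TCA (10% final), stained with 0.4% SRB in 1% acetic acid and read at 515 nm. Result is percent growth relative to no-drug control and time-zero cell count.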

[6] = tested on: NCI/ADR-RES; test: Growth inhibition of human NCI/ADR-RES cells at 10 uM incubated for 48 hrs by sulforhodamine B assay relative to control; procedure, shortened: as §2
[7] = tested on: EKVX; test: Growth inhibition of human EKVX cells at 10 uM incubated for 48 hrs by sulforhodamine B assay relative to control; procedure, shortened: as §1
[8] = tested on: SF-268; test: Growth inhibition of human SF-268 cells at 10 uM incubated for 48 hrs by sulforhodamine B assay relative to control; procedure, shortened: as §2
[9] = tested on: K562; test: Growth inhibition of human K562 cells at 10 uM incubated for 48 hrs by sulforhodamine B assay relative to control; procedure, shortened: as §1
[10] = tested on: HOP-62; test: Growth inhibition of human HOP-62 cells at 10 uM incubated for 48 hrs by sulforhodamine B assay relative to control; procedure, shortened: as §1
[11] = tested on: MCF7; test: Growth inhibition of human MCF7 cells at 10 uM incubated for 48 hrs by sulforhodamine B assay relative to control; procedure, shortened: as §1
[12] = tested on: RXF 393; test: Growth inhibition of human RXF 393 cells at 10 uM incubated for 48 hrs by sulforhodamine B assay relative to control; procedure, shortened: as §2
[13] = tested on: UO-31; test: Growth inhibition of human UO-31 cells at 10 uM incubated for 48 hrs by sulforhodamine B assay relative to control; procedure, shortened: as §3
[14] = tested on: SK-MEL-5; test: Growth inhibition of human SK-MEL-5 cells at 10 uM incubated for 48 hrs by sulforhodamine B assay relative to control; procedure, shortened: as §2
[15] = tested on: IGROV-1; test: Growth inhibition of human IGROV-1 cells at 10 uM incubated for 48 hrs by sulforhodamine B assay relative to control; procedure, shortened: as §1
[16] = tested on: SK-MEL-2; test: Growth inhibition of human SK-MEL-2 cells at 10 uM incubated for 48 hrs by sulforhodamine B assay relative to control; procedure, shortened: as §2
[17] = tested on: NCI-H226; test: Growth inhibition of human NCI-H226 cells at 10 uM incubated for 48 hrs by sulforhodamine B assay relative to control; procedure, shortened: as §2
[18] = tested on: KM12; test: Growth inhibition of human KM12 cells at 10 uM incubated for 48 hrs by sulforhodamine B assay relative to control; procedure, shortened: as §1
[19] = tested on: PC-3; test: Growth inhibition of human PC-3 cells at 10 uM incubated for 48 hrs by sulforhodamine B assay relative to control; procedure, shortened: as §2
[20] = tested on: OVCAR-3; test: Growth inhibition of human OVCAR-3 cells at 10 uM incubated for 48 hrs by sulforhodamine B assay relative to control; procedure, shortened: as §2
[21] = tested on: SN12C; test: Growth inhibition of human SN12C cells at 10 uM incubated for 48 hrs by sulforhodamine B assay relative to control; procedure, shortened: as §2
[22] = tested on: SF-539; test: Growth inhibition of human SF-539 cells at 10 uM incubated for 48 hrs by sulforhodamine B assay relative to control; procedure, shortened: as §2
[23] = tested on: LOX IMVI; test: Growth inhibition of human LOX IMVI cells at 10 uM incubated for 48 hrs by sulforhodamine B assay relative to control; procedure, shortened: as §1
[24] = tested on: SK-MEL-28; test: Growth inhibition of human SK-MEL-28 cells at 10 uM incubated for 48 hrs by sulforhodamine B assay relative to control; procedure, shortened: as §2
[25] = tested on: MDA-MB-435; test: Growth inhibition of human MDA-MB-435 cells at 10 uM incubated for 48 hrs by sulforhodamine B assay relative to control; procedure, shortened: as §1
[26] = tested on: OVCAR-5; test: Growth inhibition of human OVCAR-5 cells at 10 uM incubated for 48 hrs by sulforhodamine B assay relative to control; procedure, shortened: as §2
[27] = tested on: MDA-MB-231; test: Growth inhibition of human MDA-MB-231 cells at 10 uM incubated for 48 hrs by sulforhodamine B assay relative to control; procedure, shortened: as §1
[28] = tested on: Hs-578T; test: Growth inhibition of human HS-578T cells at 10 uM incubated for 48 hrs by sulforhodamine B assay relative to control; procedure, shortened: as §1
[29] = tested on: NCI-H522; test: Growth inhibition of human NCI-H522 cells at 10 uM incubated for 48 hrs by sulforhodamine B assay relative to control; procedure, shortened: as §2
[30] = tested on: OVCAR-8; test: Growth inhibition of human OVCAR-8 cells at 10 uM incubated for 48 hrs by sulforhodamine B assay relative to control; procedure, shortened: as §2
[31] = tested on: SNB-75; test: Growth inhibition of human SNB-75 cells at 10 uM incubated for 48 hrs by sulforhodamine B assay relative to control; procedure, shortened: as §2
[32] = tested on: COLO 205; test: Growth inhibition of human COLO 205 cells at 10 uM incubated for 48 hrs by sulforhodamine B assay relative to control; procedure, shortened: as §1
[33] = tested on: SF-295; test: Growth inhibition of human SF-295 cells at 10 uM incubated for 48 hrs by sulforhodamine B assay relative to control; procedure, shortened: as §2
[34] = tested on: M14; test: Growth inhibition of human M14 cells at 10 uM incubated for 48 hrs by sulforhodamine B assay relative to control; procedure, shortened: as §1
[35] = tested on: T47D; test: Growth inhibition of human T47D cells at 10 uM incubated for 48 hrs by sulforhodamine B assay relative to control; procedure, shortened: as §3
[36] = tested on: SR; test: Growth inhibition of human SR cells at 10 uM incubated for 48 hrs by sulforhodamine B assay relative to control; procedure, shortened: as §2

Row | SMILES | inhibition of growth at 10 µM [1] [%] | inhibition of growth at 10 µM [2] [%] | inhibition of growth at 10 µM [3] [%] | inhibition of growth at 10 µM [4] [%] | inhibition of growth at 10 µM [5] [%] | inhibition of growth at 10 µM [6] [%] | inhibition of growth at 10 µM [7] [%] | inhibition of growth at 10 µM [8] [%] | inhibition of growth at 10 µM [9] [%] | inhibition of growth at 10 µM [10] [%] | inhibition of growth at 10 µM [11] [%] | inhibition of growth at 10 µM [12] [%] | inhibition of growth at 10 µM [13] [%] | inhibition of growth at 10 µM [14] [%] | inhibition of growth at 10 µM [15] [%] | inhibition of growth at 10 µM [16] [%] | inhibition of growth at 10 µM [17] [%] | inhibition of growth at 10 µM [18] [%] | inhibition of growth at 10 µM [19] [%] | inhibition of growth at 10 µM [20] [%] | also measured
1 | COc1cc2nc(-c3cccs3)cc(OCCCN3CCC(O)CC3)c2cc1OC | 20 | 20 | 20 | 20 | 20 | 20 | 20 | 20 | 20 | 20 | 20 | 20 | 20 | 20 | 20 | 20 | 20 | 20 | 20 | 20 | inhibition of growth at 10 µM [21]: 20%; inhibition of growth at 10 µM [22]: 20%; inhibition of growth at 10 µM [23]: 20%; inhibition of growth at 10 µM [24]: 20%; inhibition of growth at 10 µM [25]: 20%; inhibition of growth at 10 µM [26]: 20%; inhibition of growth at 10 µM [27]: 20%; inhibition of growth at 10 µM [28]: 20%; inhibition of growth at 10 µM [29]: 20%; inhibition of growth at 10 µM [30]: 20%; inhibition of growth at 10 µM [31]: 20%; inhibition of growth at 10 µM [32]: 20%; inhibition of growth at 10 µM [33]: 20%; inhibition of growth at 10 µM [34]: 20%; inhibition of growth at 10 µM [35]: 20%; inhibition of growth at 10 µM [36]: 20%
2 | COc1cc2nc(-c3ccc(Cl)cc3)cc(OCCN3CCCCC3)c2cc1OC | 3 | 3 | 3 | 3 | 3 | 3 | 3 | 3 | 3 | 3 | 3 | 3 | 3 | 3 | 3 | 3 | 3 | 3 | 3 | 3 | inhibition of growth at 10 µM [21]: 3%; inhibition of growth at 10 µM [22]: 3%; inhibition of growth at 10 µM [23]: 3%; inhibition of growth at 10 µM [24]: 3%; inhibition of growth at 10 µM [25]: 3%; inhibition of growth at 10 µM [26]: 3%; inhibition of growth at 10 µM [27]: 3%; inhibition of growth at 10 µM [28]: 3%; inhibition of growth at 10 µM [29]: 3%; inhibition of growth at 10 µM [30]: 3%; inhibition of growth at 10 µM [31]: 3%; inhibition of growth at 10 µM [32]: 3%; inhibition of growth at 10 µM [33]: 3%; inhibition of growth at 10 µM [34]: 3%; inhibition of growth at 10 µM [35]: 3%; inhibition of growth at 10 µM [36]: 3%
3 | COc1cc2nc(-c3ccc(Cl)cc3)cc(OCCCN3CCCCC3)c2cc1OC | 62 | 62 | 62 | 62 | 62 | 62 | 62 | 62 | 62 | 62 | 62 | 62 | 62 | 62 | 62 | 62 | 62 | 62 | 62 | 62 | inhibition of growth at 10 µM [21]: 62%; inhibition of growth at 10 µM [22]: 62%; inhibition of growth at 10 µM [23]: 62%; inhibition of growth at 10 µM [24]: 62%; inhibition of growth at 10 µM [25]: 62%; inhibition of growth at 10 µM [26]: 62%; inhibition of growth at 10 µM [27]: 62%; inhibition of growth at 10 µM [28]: 62%; inhibition of growth at 10 µM [29]: 62%; inhibition of growth at 10 µM [30]: 62%; inhibition of growth at 10 µM [31]: 62%; inhibition of growth at 10 µM [32]: 62%; inhibition of growth at 10 µM [33]: 62%; inhibition of growth at 10 µM [34]: 62%; inhibition of growth at 10 µM [35]: 62%; inhibition of growth at 10 µM [36]: 62%
